Data taken from ChEMBL document CHEMBL4706504, “Hit-to-lead optimization of a latency-associated nuclear antigen inhibitor against Kaposi's sarcoma-associated herpesvirus infections” (Eur J Med Chem, 2020).
Calls of active or inactive are those of the source. The calls are words filed in the database; no cut-off is given here.

What was measured:
Human gammaherpesvirus 8 [1] = assay: (§1) Inhibition of Kaposi's sarcoma herpesvirus C-terminal His-tagged oligomerization deficient LANA DBD (1008 to 1146 residues) K1055E/K1138S/K1140D/K1141D/R1039Q/R1040Q/A1121E/K1109A/D1110A mutant expressed in Escherichia coli BL21(DE3) assessed as inhibition of LANA interaction with fluorescently-labelled viral DNA LBS2 probe at 500 uM preincubated with LANA-DBD for 60 mins followed by addition of DNA probe and measured after 90 mins by flourescence polarization assay; settings: time 150.0 min
Human gammaherpesvirus 8 [2] = assay: (§2) Inhibition of Kaposi's sarcoma herpesvirus wild type LANA CTD (934 to 1162 residues) expressed in Escherichia coli BL21 (DE3) assessed as inhibition of LANA interaction with 5'-Dy682-labeled viral DNA LBS1 probe at 250 uM preincubated with LANA CTD for 60 mins followed by addition of DNA probe and measured after 30 mins by Electrophoretic mobility shift assay; settings: time 90.0 min
[3] = as §1, with “probe” for “probe at 500 uM”; design: species or system Human gammaherpesvirus 8
Summary of the method: (§3)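 FP competition of DNA binding, using the oligomerization-deficient LANA DBD mutant (aa 1008-1146, nine point mutations). Probes were LBS1, LBS2 or LBS3. Values are IC50 from the average of duplicates ± standard deviation.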

[4] = as §1, with “LBS3” for “LBS2”, “probe” for “probe at 500 uM”; design: species or system Human gammaherpesvirus 8; summary of the method: as §3
Human gammaherpesvirus 8 [5] = assay: as §1, with “5'-Dy682-labeled” for “fluorescently-labelled”, “LBS1” for “LBS2”, “30” for “90”, “Electrophoretic mobility shift” for “flourescence polarization”; settings: time 90.0 min
[6] = as §1, with “LBS1” for “LBS2”, “probe” for “probe at 500 uM”; design: species or system Human gammaherpesvirus 8; summary of the method: as §3
Human gammaherpesvirus 8 [7] = assay: Inhibition of Kaposi's sarcoma herpesvirus C-terminal His-tagged oligomerization deficient LANA DBD (1008 to 1146 residues) K1055E/K1138S/K1140D/K1141D/R1039Q/R1040Q/A1121E/K1109A/D1110A mutant expressed in Escherichia coli BL21(DE3) assessed as inhibition of LANA interaction with 5'-Dy682-labeled …; settings: dose 250.0 µM, time 90.0 min
[8] = as §2, with “probe” for “probe at 250 uM”; design: species or system Human gammaherpesvirus 8
Summary of the method: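 GST-tagged KSHV LANA CTD (aa934-1162), wild type and unmutated, binding an LBS1 probe in EMSA. Compounds were first screened at a single fixed final concentration, then run in a dose-response EMSA. LANA-DNA complex (upper) band intensities were normalized to 0-100% inhibition. IC50 came from a four-parameter dose-response fit.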

Human gammaherpesvirus 8 [9] = assay: as §1, with “5'-Dy682-labeled” for “fluorescently-labelled”, “LBS1+2+3” for “LBS2”, “125” for “500”, “30” for “90”, “Electrophoretic mobility shift” for “flourescence polarization”; settings: time 90.0 min
Summary of the method: (§4)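 EMSA with the LANA DBD mutant as a dose-dependent test against higher-order complexes. Combined probes were LBS1+2 and LBS2+1+3. Inhibition was judged from loss of the LANA-DNA complex band.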

Human gammaherpesvirus 8 [10] = assay: Binding affinity to Kaposi's sarcoma herpesvirus C-terminal His-tagged oligomerization deficient LANA DBD (1008 to 1146 residues) K1055E/K1138S/K1140D/K1141D/R1039Q/R1040Q/A1121E/K1109A/D1110A mutant expressed in Escherichia coli BL21(DE3) at 500 uM by STD-NMR analysis
[11] = as §1, with “5'-Dy682-labeled” for “fluorescently-labelled”, “LBS1” for “LBS2”, “probe” for “probe at 500 uM”, “30” for “90”, “Electrophoretic mobility shift” for “flourescence polarization”; design: species or system Human gammaherpesvirus 8
Human gammaherpesvirus 8 [12] = assay: as §1, with “5'-Dy682-labeled” for “fluorescently-labelled”, “LBS1+2” for “LBS2”, “62.5” for “500”, “30” for “90”, “Electrophoretic mobility shift” for “flourescence polarization”; settings: time 90.0 min; summary of the method: as §4

| Compound | IC50 [3] [µM] | inhibition (Human gammaherpesvirus 8 [5]) | also measured |
| --- | --- | --- | --- |
| COc1cc(F)cc(-c2cncc(-n3cc(-c4ccc(C(=O)O)cc4)nn3)c2)c1 | – | – | inhibition (Human gammaherpesvirus 8 [1]): inactive |
| O=C(O)c1ccc(-c2cn(-c3cnccc3-c3ccccc3)nn2)cc1 | 18 | 100% | inhibition (Human gammaherpesvirus 8 [2]): inactive; IC50 [4]: 42 µM; IC50 [6]: 52 µM; inhibition (Human gammaherpesvirus 8 [7]): inactive |
| Cc1cc(Oc2ccccc2F)ncc1-n1cc(-c2ccc(C(=O)O)cc2)nn1 | 64 | inactive | – |
| O=C(O)c1ccc(-c2cn(-c3cncc4ccccc34)nn2)cc1 | 33 | 96% | – |
| Cc1cc(Oc2ccc(F)cc2)ncc1-n1cc(-c2ccc(C(=O)O)cc2)nn1 | 134 | inactive | – |
| COc1ccccc1-c1cncc(-n2cc(-c3ccc(C(=O)O)cc3)nn2)c1 | – | – | inhibition (Human gammaherpesvirus 8 [1]): inactive |
| N#Cc1ccc(-c2cn(-c3cccnc3)nn2)cc1 | > 250 | – | – |
| O=C(O)c1ccc(-c2cn(-c3ccc(Nc4ccccc4)nc3)nn2)cc1 | 110 | 29% | – |
| Cc1ccc(-c2cncc(-n3cc(-c4ccc(C(=O)O)cc4)nn3)c2)cc1C | – | – | inhibition (Human gammaherpesvirus 8 [1]): inactive |
| Cc1cncc(-n2cc(-c3ccc(C(=O)O)cc3)nn2)c1 | 45 | 78% | – |
| COc1cccc(-c2cncc(-n3cc(-c4ccc(C(=O)O)cc4)nn3)c2)c1 | 110 | inactive | – |
| COc1ccc(-n2cc(-c3ccc(C(=O)O)cc3)nn2)cn1 | 218 | 11% | – |
| O=C(O)c1ccc(-c2cn(-c3cnccc3Cl)nn2)cc1 | 29 | 94% | – |
| Cc1cc(Oc2ccccc2)ncc1-n1cc(-c2ccc(C(=O)O)cc2)nn1 | 198 | inactive | – |
| Cc1ccc2cncc(-n3cc(-c4ccc(C(=O)O)cc4)nn3)c2c1 | 8 | 100% | inhibition (Human gammaherpesvirus 8 [2]): Active; IC50 [8]: 60 µM; inhibition (Human gammaherpesvirus 8 [9]): Active; Activity (Human gammaherpesvirus 8 [10]): Active; IC50 [11]: 53 µM; IC50 [4]: 8 µM; IC50 [6]: 9 µM; inhibition (Human gammaherpesvirus 8 [12]): Active |
| Cc1cnccc1-n1cc(-c2ccc(C(=O)O)cc2)nn1 | – | – | inhibition (Human gammaherpesvirus 8 [1]): inactive |
| COC(=O)c1ccc2cncc(-n3cc(-c4ccc(C(=O)O)cc4)nn3)c2c1 | > 250 | – | – |
| O=C(O)c1ccc(-c2cn(-c3cccnc3)nn2)cc1Cl | – | – | inhibition (Human gammaherpesvirus 8 [1]): inactive |
| O=C(O)c1ccc(-c2cn(-c3ccc(Oc4ccccc4)nc3)nn2)cc1 | – | – | inhibition (Human gammaherpesvirus 8 [1]): inactive |
| Cc1cc(Cl)ncc1-n1cc(-c2ccc(C(=O)O)cc2)nn1 | > 250 | – | – |
| NC(=O)c1ccc(-c2cn(-c3cccnc3)nn2)cc1 | – | – | inhibition (Human gammaherpesvirus 8 [1]): inactive |
| O=C(O)c1ccc(-c2cn(-c3cncc(-c4ccoc4)c3)nn2)cc1 | 19 | 34% | – |
| O=C(O)c1ccc(-c2cn(-c3cncc4ccc(Cl)cc34)nn2)cc1 | 17 | 100% | inhibition (Human gammaherpesvirus 8 [2]): inactive; IC50 [11]: 93 µM; IC50 [4]: 15 µM; IC50 [6]: 14 µM |
| CC(=O)Nc1ccc(-c2cn(-c3cccnc3)nn2)cc1 | – | – | inhibition (Human gammaherpesvirus 8 [1]): inactive |
| Cc1cc(-c2ccccc2O)ncc1-n1cc(-c2ccc(C(=O)O)cc2)nn1 | 21 | 100% | inhibition (Human gammaherpesvirus 8 [2]): inactive; IC50 [11]: 156 µM; IC50 [4]: 34 µM; IC50 [6]: 30 µM |
| Nc1ccc(-c2cn(-c3cccnc3)nn2)cc1 | > 250 | – | – |
| O=C(O)c1ccc(-c2cn(-c3cncc(-c4ccccc4)c3Cl)nn2)cc1 | 38 | 100% | inhibition (Human gammaherpesvirus 8 [2]): inactive; IC50 [4]: 45 µM; IC50 [6]: 55 µM; inhibition (Human gammaherpesvirus 8 [7]): inactive |

| Compound | IC50 [3] [µM] | inhibition (Human gammaherpesvirus 8 [5]) | also measured |
| --- | --- | --- | --- |
| Cc1cc(-c2ccccc2)ncc1-n1cc(-c2ccc(C(=O)O)cc2)nn1 | 36 | 36% | – |
| CCOC(=O)c1ccc(-c2cn(-c3cccnc3)nn2)cc1 | – | – | inhibition (Human gammaherpesvirus 8 [1]): inactive |
| COc1ccc(-c2cncc(-n3cc(-c4ccc(C(=O)O)cc4)nn3)c2)cc1 | – | – | inhibition (Human gammaherpesvirus 8 [1]): inactive |
| O=C(O)c1ccc(-c2cn(-c3cncc(-c4ccccc4)c3)nn2)cc1 | > 250 | – | – |
| Cc1cc(-c2ccc(Cl)cc2)ncc1-n1cc(-c2ccc(C(=O)O)cc2)nn1 | 58 | 30% | – |
| OCc1ccc(-c2cn(-c3cccnc3)nn2)cc1 | – | – | inhibition (Human gammaherpesvirus 8 [1]): inactive |
| O=C(O)c1ccc(-c2cn(Cc3cccnc3)nn2)cc1 | > 250 | – | – |
| N#Cc1ccc(-n2cc(-c3ccc(C(=O)O)cc3)nn2)cn1 | 52 | inactive | – |
| CC(C)Nc1ccc(-n2cc(-c3ccc(C(=O)O)cc3)nn2)cn1 | > 250 | – | – |
| Cc1cc(-c2cccc(CO)c2)ncc1-n1cc(-c2ccc(C(=O)O)cc2)nn1 | 25 | 100% | inhibition (Human gammaherpesvirus 8 [2]): inactive; IC50 [4]: 63 µM; IC50 [6]: 64 µM; inhibition (Human gammaherpesvirus 8 [7]): inactive |
| O=C(O)c1ccc(-c2cn(-c3cncc(-c4ccc(CO)cc4)c3)nn2)cc1 | > 250 | – | – |
| Cc1ccncc1-n1cc(-c2ccc(C(=O)O)cc2)nn1 | 86 | 39% | – |
| O=C(O)c1ccc(-c2cn(-c3ccc(Oc4ccccc4)cc3)nn2)cc1 | – | – | inhibition (Human gammaherpesvirus 8 [1]): inactive |
| O=C(O)c1ccc(-c2cn(-c3cncc(-c4cccc(CO)c4)c3)nn2)cc1 | > 250 | – | – |
| O=C(O)c1ccc(-c2cn(-c3cncc(-c4cccc(O)c4)c3)nn2)cc1 | 153 | 20% | – |
| O=C(O)c1ccc(-c2cn(-c3ccc(O)nc3)nn2)cc1 | 214 | 75% | – |
| COC(=O)c1ccc(-c2cn(-c3cccnc3)nn2)cc1 | – | – | inhibition (Human gammaherpesvirus 8 [1]): inactive |
| CNc1ccc(-n2cc(-c3ccc(C(=O)O)cc3)nn2)cn1 | – | – | inhibition (Human gammaherpesvirus 8 [1]): inactive |
| Cc1cc(Sc2ccccc2)ncc1-n1cc(-c2ccc(C(=O)O)cc2)nn1 | 175 | inactive | – |
| O=C(O)c1cccc(-c2cn(-c3cccnc3)nn2)c1 | > 250 | – | – |
| O=C(O)c1ccc(-c2cn(-c3cncc(F)c3)nn2)cc1 | – | – | inhibition (Human gammaherpesvirus 8 [1]): inactive |
| Cc1cc(Oc2cccc(F)c2)ncc1-n1cc(-c2ccc(C(=O)O)cc2)nn1 | 122 | inactive | – |
| O=C(O)c1ccc(-c2cn(-c3cnc4ccccc4c3)nn2)cc1 | 70 | 61% | – |
| O=C(O)c1ccc(-c2cn(-c3cccnc3)nn2)cc1 | 17 | 82% | inhibition (Human gammaherpesvirus 8 [2]): inactive; IC50 [8]: 435 µM; IC50 [11]: 426 µM; IC50 [4]: 19 µM; IC50 [6]: 20 µM |
| O=C(O)c1ccc(-c2cn(-c3cncc(-c4ccc(F)c(F)c4)c3)nn2)cc1 | > 250 | – | – |
| O=C(O)c1ccc(-c2cn(-c3ccc(Oc4cccnc4)cc3)nn2)cc1 | 19 | 100% | inhibition (Human gammaherpesvirus 8 [2]): inactive; IC50 [11]: 64 µM; IC50 [4]: 25 µM; IC50 [6]: 15 µM |
